The test system of series [1] is Influenza A virus (A/WSN/1933(H1N1)). Nature of the series: Antiviral activity against Influenza A virus (A/WSN/1933(H1N1)) infected in MDCK cells assessed as reduction in virus-induced cytopathic effect at 50 uM after 40 hrs by CellTiter-Glo assay. Type of series: functional, cell-based. Put shortly:
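Single-concentration screen: overnight-seeded MDCK cells were infected (MOI 0.1) in DMEM/1% FBS with […] TPCK-trypsin, compound at 1% final DMSO. CellTiter-Glo read-out after 40 h. Oseltamivir positive control; triplicate experiments, standard deviations shown.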
On the technique in general: Damage to the host cells serves as the signal in cytopathic effect assays.

Series [2] relates to Hepatitis C virus. Nature of the series: Antiviral activity against HCV pseudoparticle harboring HCV envelope protein E1 and E2 assessed as inhibition of pseudoparticle entry into human Huh7 cells at 1 uM measured after 3 days by Bright-Glo luciferase reporter gene assay relative to control. Type of series: functional, Hepacivirus hominis. To be noted: Huh-7, 72 h. In short, it runs like this:
(§1)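 HCV pseudoparticle entry screen with each compound at 1 µM and 5 µM in 1% DMSO. DMSO-only wells set maximum entry (negative control); echinocystic acid served as the entry-blocking positive control.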
(In general: A reporter such as luciferase makes a cellular process visible.)

Series [3] has as its system Hepatitis C virus. Description: Antiviral activity against HCV pseudoparticle harboring HCV envelope protein E1 and E2 assessed as inhibition of pseudoparticle entry into human Huh7 cells at 5 uM measured after 3 days by Bright-Glo luciferase reporter gene assay relative to control. The conditions noted are these: Huh-7, 72 h. Type of series: functional, Hepacivirus hominis. Put shortly: as §1

The test system of another series is MDCK. Description: Cytotoxicity against MDCK cells at 50 uM after 40 hrs by CellTiter-Glo assay. The conditions noted are these: dog. Format: cell-based, Canis lupus familiaris. In short, it runs like this:
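Uninfected MDCK cells grown overnight, then cultured 40 h in 1% FBS medium with test compound (50 μM in screen). Viability read by CellTiter-Glo luminescence. DMSO as negative control. Triplicate experiments, standard deviations shown.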
For orientation: Cellular ATP, detected with luciferase, serves as a proxy for viable cell number.

For series [4], the system named is Hepatitis C virus. Nature of the series: Antiviral activity against HCV pseudoparticle harboring HCV envelope protein E1 and E2 assessed as inhibition of pseudoparticle entry into human Huh7 cells measured after 3 days by Bright-Glo luciferase reporter gene assay. Format: functional. To be noted: Hepacivirus hominis.
Series [5] in a line: Antiviral activity against Influenza A virus (A/WSN/1933(H1N1)) infected in MDCK cells assessed as reduction in virus-induced cytopathic effect after 40 hrs by CellTiter-Glo assay. Format: functional, cell-based. In short, it runs like this: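 MDCK cells were seeded and incubated overnight, then infected (MOI 0.1) in DMEM with 1% FBS, […] TPCK-trypsin and compound dose series at 1% final DMSO. Cell viability was read by CellTiter-Glo luminescence after 40 h. IC50 is the concentration giving 50% inhibition of viral replication; oseltamivir was the positive control.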

The test system of series [6] is Influenza A virus (A/WSN/1933(H1N1)). Description: Antiviral activity against Influenza A virus (A/WSN/1933(H1N1)) infected in MDCK cells assessed as reduction in virus-induced cytopathic effect at 50 uM by microscopic method. Format: functional, cell-based. In short, it runs like this:
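CPE in compound-treated infected MDCK wells was inspected directly by light microscopy, with DMSO-treated infected wells as comparator.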

Structures are written as SMILES. Calls of active or inactive are those of the source. The rule behind the calls is not given here.

Consider `C=C[C@@H]1C2=CCOC(=O)C2=CO[C@H]1O[C@@H]1O[C@H](CO)[C@@H](N=[N+]=[N-])[C@H](O)[C@H]1O`, for which, in series [1], the result was Active. The inhibition at 1 µM in the series on Hepatitis C virus [2] worked out at 0.2%. The inhibition at 5 µM in the series on Hepatitis C virus [3] is 0.4%. Further, the Activity entry in the series on MDCK is “Non-Toxic”.
Turning to `C=C[C@@H]1C2=CCOC(=O)C2=CO[C@H]1O[C@@H]1O[C@H](CO)[C@@H](O)[C@H](O)[C@H]1O` [GENTIOPICROSIDE], the inhibition at 1 µM with Hepatitis C virus [2] turned out to be 0.6%. For the same compound, the inhibition at 5 µM with Hepatitis C virus [3] came to 2.1%.
Take `C=C[C@@H]1C2=CCOC(=O)C2=CO[C@H]1O[C@@H]1O[C@H](COC(=O)c2ccccc2)[C@@H](OS(C)(=O)=O)[C@H](OC(=O)c2ccccc2)[C@H]1OC(=O)c1ccccc1`: the outcome in series [1] and in series [6] was Active. Further, the inhibition at 1 µM in the series with Hepatitis C virus [2] worked out at 38.2%. In addition, the inhibition entry in the series with Hepatitis C virus [4] was “Dose-dependent effect”. In addition, in the series with Hepatitis C virus [3], the inhibition at 5 µM was 40.4%. In addition, the IC50 in series [5] was 39.5 µM. In addition, in the series on MDCK, the Activity entry is “Non-Toxic”.
As to `C=C[C@@H]1C2=CCOC(=O)C2=CO[C@H]1O[C@@H]1O[C@H](CO)[C@H](N=[N+]=[N-])[C@H](O)[C@H]1O`, the outcome in series [1] was Active. In the series with Hepatitis C virus [2], the inhibition at 1 µM turned out to be 11.7%. For the same compound, in the series on Hepatitis C virus [3], the inhibition at 5 µM came out at 23.3%. In the series on MDCK, the Activity entry is given as “Non-Toxic”.
Take `C=C[C@@H]1C2=CCOC(=O)C2=CO[C@H]1O[C@@H]1O[C@H](CSC)[C@@H](O)[C@H](O)[C@H]1O`: the result in series [1] was Active. Besides, the inhibition at 1 µM with Hepatitis C virus [2] was found to be 14.9%. The inhibition at 5 µM in the series on Hepatitis C virus [3] was 21%. Moreover, the Activity result in the series with MDCK is recorded as “Non-Toxic”.
Regarding `C=C[C@@H]1C2=CCOC(=O)C2=CO[C@H]1O[C@@H]1O[C@H](CF)[C@@H](OC(C)=O)[C@H](OC(C)=O)[C@H]1OC(C)=O`, in the series with Hepatitis C virus [2], the inhibition at 1 µM stood at 1.1%. For the same compound, the inhibition at 5 µM in the series on Hepatitis C virus [3] amounted to 7.8%.
Regarding `C=C[C@@H]1C2=CCOC(=O)C2=CO[C@H]1O[C@@H]1O[C@H](COC(=O)c2ccccc2)[C@@H](O)[C@H](OC(=O)c2ccccc2)[C@H]1OC(=O)c1ccccc1`, the inhibition at 1 µM in the series with Hepatitis C virus [2] came to 0.7%. In addition, the inhibition at 5 µM in the series on Hepatitis C virus [3] was found to be 8.1%.
The corresponding values for `C=C[C@@H]1C2=CCOC(=O)C2=CO[C@H]1O[C@@H]1O[C@H](CF)[C@@H](O)[C@H](O)[C@H]1O` are 0.3% and 1%.
As to `C=C[C@@H]1C2=CCOC(=O)C2=CO[C@H]1O[C@@H]1O[C@H](CS)[C@@H](O)[C@H](O)[C@H]1O`, the outcome in series [1] was Active. Moreover, the inhibition at 1 µM in the series with Hepatitis C virus [2] was 0.2%. In addition, in the series with Hepatitis C virus [3], the inhibition at 5 µM amounted to 0.1%. For the same compound, the Activity entry with MDCK is “Non-Toxic”.
On to `C=C[C@@H]1C2=CCOC(=O)C2=CO[C@H]1O[C@@H]1O[C@H](CO)[C@@H](F)[C@H](O)[C@H]1O`, for which the inhibition at 1 µM in the series with Hepatitis C virus [2] was 0.9%. Moreover, the inhibition result with Hepatitis C virus [4] is “Dose-dependent effect”. Further, in the series with Hepatitis C virus [3], the inhibition at 5 µM is 45.9%.
As to `C=C[C@@H]1C2=CCOC(=O)C2=CO[C@H]1O[C@@H]1O[C@H](CNC(C)=O)[C@@H](OC(C)=O)[C@H](OC(C)=O)[C@H]1OC(C)=O`, in the series with Hepatitis C virus [2], the inhibition at 1 µM is 9.1%. For the same compound, the inhibition at 5 µM with Hepatitis C virus [3] worked out at 8.8%.
For the compound `C=C[C@@H]1C2=CCOC(=O)C2=CO[C@H]1O[C@@H]1O[C@H](CNC(C)=O)[C@@H](O)[C@H](O)[C@H]1O`, the inhibition at 1 µM in the series with Hepatitis C virus [2] amounted to 0.2%. Also, the inhibition at 5 µM in the series on Hepatitis C virus [3] was 11.2%.
As to `C=C[C@@H]1C2=CCOC(=O)C2=CO[C@H]1O[C@@H]1O[C@H](CO)[C@H](F)[C@H](O)[C@H]1O`, the outcome in series [1] was Active. Further, in the series with Hepatitis C virus [2], the inhibition at 1 µM amounted to 0.7%. In addition, in the series on Hepatitis C virus [3], the inhibition at 5 µM came out at 13.3%. In addition, the IC50 in series [5] stood at 45.2 µM. For the same compound, the Activity result with MDCK is given as “Non-Toxic”.
On to `C=C[C@@H]1C2=CCOC(=O)C2=CO[C@H]1O[C@@H]1O[C@H](CSC(C)=O)[C@@H](OC(C)=O)[C@H](OC(C)=O)[C@H]1OC(C)=O`, for which, in series [1], the outcome was Active. In addition, the inhibition at 1 µM with Hepatitis C virus [2] stood at 30.4%. In the series with Hepatitis C virus [3], the inhibition at 5 µM was 21.7%. Moreover, the Activity result in the series with MDCK was “Non-Toxic”.
Take `C=C[C@@H]1C2=CCOC(=O)C2=CO[C@H]1O[C@@H]1O[C@H](COC(=O)c2ccccc2)[C@@H](SC(C)=O)[C@H](OC(=O)c2ccccc2)[C@H]1OC(=O)c1ccccc1`: the inhibition at 1 µM in the series with Hepatitis C virus [2] stood at 0.2%. Also, the inhibition entry in the series with Hepatitis C virus [4] is “Dose-dependent effect”. For the same compound, the inhibition at 5 µM with Hepatitis C virus [3] worked out at 45.1%.
On to `C=C[C@@H]1C2=CCOC(=O)C2=CO[C@H]1O[C@@H]1O[C@H](CO)[C@@H](S)[C@H](O)[C@H]1O`, for which the inhibition at 1 µM in the series on Hepatitis C virus [2] is 5.6%. For the same compound, the inhibition at 5 µM in the series on Hepatitis C virus [3] amounted to 18.6%.
Take `C=C[C@@H]1C2=CCOC(=O)C2=CO[C@H]1O[C@@H]1O[C@H](COC(=O)c2ccccc2)[C@H](F)[C@H](OC(=O)c2ccccc2)[C@H]1OC(=O)c1ccccc1`: the inhibition at 1 µM with Hepatitis C virus [2] was determined as 0.1%. Also, the inhibition at 5 µM in the series on Hepatitis C virus [3] stood at 0.2%.
On to `C=C[C@@H]1C2=CCOC(=O)C2=CO[C@H]1O[C@@H]1O[C@H](CSC)[C@@H](OC(C)=O)[C@H](OC(C)=O)[C@H]1OC(C)=O`, for which, in series [1], the outcome was Active. Moreover, the Activity result in the series with MDCK is given as “Non-Toxic”.
For the compound `C=C[C@@H]1C2=CCOC(=O)C2=CO[C@H]1O[C@@H]1O[C@H](COC(=O)c2ccccc2)[C@H](SC(C)=O)[C@H](OC(=O)c2ccccc2)[C@H]1OC(=O)c1ccccc1`, the inhibition at 1 µM in the series on Hepatitis C virus [2] is 9.5%. In addition, the inhibition at 5 µM in the series on Hepatitis C virus [3] amounted to 26.6%.
As to `C=C[C@@H]1C2=CCOC(=O)C2=CO[C@H]1O[C@@H]1O[C@H](CO)[C@H](S)[C@H](O)[C@H]1OC(=O)c1ccccc1`, the inhibition at 1 µM in the series on Hepatitis C virus [2] was found to be 0.3%. Also, the inhibition at 5 µM with Hepatitis C virus [3] came to 4.5%.
`C=C[C@@H]1C2=CCOC(=O)C2=CO[C@H]1O[C@@H]1O[C@H](COC(=O)c2ccccc2)[C@@H](F)[C@H](OC(=O)c2ccccc2)[C@H]1OC(=O)c1ccccc1`: the outcome in series [1] was Active. The Activity entry in the series with MDCK was “Non-Toxic”.
Turning to `C=C[C@@H]1C2=CCOC(=O)C2=CO[C@H]1O[C@@H]1OC(COC(=O)c2ccccc2)=C[C@H](OC(=O)c2ccccc2)[C@H]1OC(=O)c1ccccc1`, the result in series [1] was Active. For the same compound, the inhibition at 1 µM in the series with Hepatitis C virus [2] worked out at 0.5%. Also, the inhibition result in the series with Hepatitis C virus [4] was “Dose-dependent effect”. In the series on Hepatitis C virus [3], the inhibition at 5 µM was found to be 40.3%. In series [5], the IC50 came to 44 µM. For the same compound, in the series on MDCK, the Activity result is “Non-Toxic”.
With `C=C[C@@H]1C2=CCOC(=O)C2=CO[C@H]1O[C@@H]1O[C@H](COC(=O)c2ccccc2)[C@H](N=[N+]=[N-])[C@H](OC(=O)c2ccccc2)[C@H]1OC(=O)c1ccccc1`, the inhibition at 1 µM with Hepatitis C virus [2] was found to be 0.2%. In addition, the inhibition at 5 µM in the series on Hepatitis C virus [3] was found to be 17.9%.
For the compound `C=C[C@@H]1C2=CCOC(=O)C2=CO[C@H]1O[C@@H]1O[C@H](COC(c2ccccc2)(c2ccccc2)c2ccccc2)[C@@H](O)[C@H](O)[C@H]1O`, the Activity entry in the series on MDCK is listed as “Toxic”.
On to `CCOC(=O)C1=C[C@@H](OC(CC)CC)[C@H](NC(C)=O)[C@@H](N)C1` [OSELTAMIVIR], for which the IC50 in series [5] is 33.6 µM.
`C=C[C@@H]1C2=CCOC(=O)C2=CO[C@H]1O[C@@H]1O[C@H](COC(=O)c2ccccc2)[C@@H](N=[N+]=[N-])[C@H](OC(=O)c2ccccc2)[C@H]1OC(=O)c1ccccc1`: the inhibition at 1 µM with Hepatitis C virus [2] stood at 0.1%. Also, the inhibition at 5 µM in the series with Hepatitis C virus [3] was found to be 4.7%.
Turning to `CC1(C)CC[C@]2(C(=O)O)[C@H](O)C[C@]3(C)C(=CC[C@@H]4[C@@]5(C)CC[C@H](O)C(C)(C)[C@@H]5CC[C@]43C)[C@@H]2C1`, in the series on Hepatitis C virus [2], the inhibition at 1 µM was 30.7%. Further, in the series with Hepatitis C virus [3], the inhibition at 5 µM was 69.6%.

Broadly, the inhibition is the change of the read-out against control, counted positive when it falls. As usually defined, the IC50 is the midpoint of a concentration-inhibition curve.

The record behind these values is ChEMBL document CHEMBL4014281, “Design, synthesis and biological evaluation of gentiopicroside derivatives as potential antiviral inhibitors” (Eur J Med Chem, 2017).
